# The list is not random: actives were taken first. Their share in the collection is about 1.9%.
# Hck Nef HTS = inhibitors of Nef-activated human Hck kinase, primary screen, biochemical, Z-Lyte FRET, 384-well, Hck-YEEI. Tyrosine-protein kinase HCK (Homo sapiens), P08631. Recombinant Hck-YEEI plus Nef, Z-Lyte FRET kinase assay. inhibition, % at 20 µM. 220,000 compounds, 0.68% hits. AID 463187, 2010;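 active means Hck-Nef kinase inhibition above about 50%, limit read from the data; inactive means inhibition below that limit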;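 further: 0% = DMSO with Hck plus Nef and 100% = Hck alone without Nef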
# Runt-CBFb FRET = inhibitors of RUNX1 Runt–CBFb binding, primary screen, biochemical, FRET, Cerulean-Runt, Venus-CBFb, uHTS; Runt-related transcription factor 1 (Homo sapiens) + Core-binding factor subunit beta …; Cerulean-Runt/Venus-CBFb FRET ratio 530/480, 1 h; inhibition, % at 20 µM; AID 1496, 2009; 220,000 compounds, 0.46% hits;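 active means inhibition over about 50% at 20 µM in the single-dose screen, limit read from the data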;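 further: 0% = DMSO wells and 100% = excess unlabeled CBFb competitor control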
# Target sequence (Q01196 whole entry, looked up): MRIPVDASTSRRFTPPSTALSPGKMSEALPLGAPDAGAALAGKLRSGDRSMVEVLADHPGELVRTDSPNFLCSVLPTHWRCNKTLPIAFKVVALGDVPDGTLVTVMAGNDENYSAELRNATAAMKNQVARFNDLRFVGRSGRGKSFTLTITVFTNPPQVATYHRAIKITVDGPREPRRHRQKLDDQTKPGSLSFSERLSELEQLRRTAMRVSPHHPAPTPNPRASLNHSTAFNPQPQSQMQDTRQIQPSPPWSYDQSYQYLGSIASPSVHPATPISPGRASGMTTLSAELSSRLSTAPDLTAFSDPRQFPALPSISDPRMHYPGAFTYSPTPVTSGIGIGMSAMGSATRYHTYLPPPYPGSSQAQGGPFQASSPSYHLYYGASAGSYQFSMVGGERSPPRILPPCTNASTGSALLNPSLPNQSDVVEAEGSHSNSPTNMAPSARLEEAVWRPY
# Target sequence (Q13951 whole entry, looked up): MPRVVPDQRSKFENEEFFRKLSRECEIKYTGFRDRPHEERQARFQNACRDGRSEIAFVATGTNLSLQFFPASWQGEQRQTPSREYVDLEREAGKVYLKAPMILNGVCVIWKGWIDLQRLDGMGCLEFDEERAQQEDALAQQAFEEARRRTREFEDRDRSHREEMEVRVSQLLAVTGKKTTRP
#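 Buffer or medium: Tris pH 7.5 buffer with BSA. Assay system: Cerulean-labeled Runt domain protein. Amount: each fluorescent fusion protein 100 nM. Read-out basis: loss of energy transfer signal. Incubation: 1 h compound exposure, room temperature. Probe or stimulus: Venus-CBFb binding partner, 100 nM. Detection: FRET, excitation 422 nm, emission at 530 and 480 nm.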
# Runt-SMMHC FRET = inhibitors of RUNX1 Runt–CBFb-SMMHC binding, primary screen, biochemical, FRET, Cerulean-Runt, Venus-CBFb-SMMHC, uHTS | inhibition, % at 20 µM | 220,000 compounds, 0.74% hits | Cerulean-Runt/Venus-CBFb-SMMHC FRET ratio 530/480, 1 h;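 active means mean inhibition across duplicate retests at 20 µM reaching about 50%, limit read from the data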;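 further: 0% = DMSO wells and 100% = wells with excess untagged CBFb-SMMHC; inhibitors lower the FRET ratio by blocking Runt binding to CBFb-SMMHC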
# RanGTP-Imp inh = inhibitors of RanGTP-importin-beta interaction, primary screen, biochemical, FRET, CFP-Ran, YFP-importin-beta, homogeneous | Ran GTPase (GTP-bound) - importin-beta complex | cell-free CFP-Ran/YFP-importin-beta FRET ratio | inhibition, % (no concentration beside the values) | 300,000 compounds, 1.1% hits;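 active means more than half of the replicate wells show a fall in the fluorescence ratio signal beyond about 16%, limit read from the data, passing the limit was not always enough; inconclusive means exactly half of the replicate wells pass the set limit; inactive means fewer than half of replicates pass the limit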;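 further: 0% = DMSO wells and 100% = Ran loaded with GDP instead of GTP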
# Hck Nef conf = retest of Hck:Nef kinase inhibitor hits, confirmation, biochemical, Z-Lyte FRET, 384-well, p-Tyr peptide counterscreen; shares compounds with Hck Nef HTS; Recombinant Hck-YEEI:Nef, Z-Lyte FRET kinase assay; calls only at 10 µM; 1,300 compounds, 28% hits; AID 463188, 2010;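 active means average inhibition of at least 50%, with Z-scores no higher than 3 in both the phospho-tyrosine peptide and fluorescence counterscreens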
# Numbers without * were called inactive; i = inactive; ? = inconclusive; nt = no result given; + = active, no number.
SMILES,Hck Nef HTS,Runt-CBFb FRET,Runt-SMMHC FRET,RanGTP-Imp inh,Hck Nef conf
COc1ccc(OCC(=O)Nc2nc3ccc(NC(C)=O)cc3s2)cc1,51*,1,-1,-4,i
Cc1ccc(NC(=O)CN2C(=O)S/C(=C\c3ccc(-c4cccc(C(=O)O)c4C)o3)C2=O)cc1,3,25,-10,42*,nt
NS(=O)(=O)c1ccc(CNC(=O)c2cc(=O)c3cc(Cl)ccc3o2)cc1,nt,nt,nt,-3,nt
CC(=O)Nc1cccc(OCCCNC(=O)c2cccc3ccccc23)c1,-1,-2,-6,0,nt
Cc1ccc(NC(=O)CNC(=O)Cn2cnc3sc(C)c(C)c3c2=O)cc1F,nt,nt,nt,0,nt
COc1cc(/C=C(\C#N)C(=O)Nc2ccccn2)ccc1O,nt,nt,nt,5,nt
O=C(Nc1cnn(C23CC4CC(CC(C4)C2)C3)c1)c1cnn2c(C(F)(F)F)cc(-c3ccco3)nc12,81*,-6,-7,?,+
CCOC(=O)C1=C(c2ccccc2)OC(N)=C(C#N)C1c1ccc(Cl)s1 (stereo unspecified),0,0,10,8,nt
Cc1sc2c(c1C)CN(CCN1CCOCC1)CN2C(=O)c1ccccc1,29,2,3,1,nt
O=C(NC(=O)c1ccccc1Cl)Nc1ccc(-c2cnco2)cc1,70*,-2,-2,7,i
CC1=CC(=O)c2c(O)ccc(O)c2C1=O,60*,11,-42,nt,+
COc1cc(-c2cc(=O)c3c(O)cc(O)cc3o2)ccc1O,54*,-20,-77,10,i
Cc1c([N+](=O)[O-])cnc(Sc2ccccc2)c1[N+](=O)[O-],nt,nt,nt,5,nt
CCCCN(CCCC)C1=Nc2ccccc2N/C1=C(/C#N)C(=O)OCC,-1,-23,-52,0,nt
Cc1ccccc1Cn1nc(C)c(NC(=O)c2cc3nc(-c4ccco4)cc(C(F)(F)F)n3n2)c1C,2,-1,15,nt,nt
CCCC(=O)Nc1ccc(Cl)c(NC(=O)c2cccc(OC)c2)c1,60*,4,2,?,i
Cc1cc(=O)oc2cc(OCc3ccc(C(=O)OCC(=O)Nc4ccc(N(C)C)cc4)cc3)ccc12,147*,1,-1,2,i
Cc1ccc(-n2nc(-c3ccco3)cc2C(=O)O)c(C)c1,55*,31,16,4,i
CC1(C)Cc2nc(N3CCCC3)c(C#N)cc2CO1,74*,1,2,2,i
CC(c1nnc(SCC(=O)Nc2cccnc2Cl)n1Cc1ccccc1)N(C)C (stereo unspecified),12,4,1,3,nt
Cc1cccc(C(=O)NC2=NCCS2)c1,76*,2,2,4,nt
Cc1noc(NC(=O)c2cccc(Cl)c2Cl)c1C#N,25,0,-2,4,nt
CCOC(=O)c1c(NC(=O)C2CCCO2)sc(C(=O)OC(C)(C)C)c1C (stereo unspecified),68*,30,-10,1,i
